# Laboratory results from the RNAGym collection of RNA variant scans (doi:10.1126/science.aae0568).
# This sample holds only a part of the variants without activity.
# B1: tRNA (parent)
# chain: GUUCCGUUGGCGUAAUGGUAACGCGUCUCCCUCCUAAGGAGAAGACUGCGGGUUCGAGUCCCGUACGGAACG
# Variants of: B1
# Experiment: yeast fitness relative to wild type (ratio to wild type); higher = fitter; tRNA-Arg(CCU), competitive growth, 37 C, YPD
# Procedure, shortened: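 A pool of Saccharomyces cerevisiae strains, each with a tRNA-Arg(CCU) gene variant at the native genomic locus, was competed in YPD at 37°C for 24 hours across six parallel replicates. The variants had been chemically synthesised at a 3% per-site mutation rate over 69 sites, and gene amplicons before and after competition were read by 100-nucleotide paired-end sequencing. Darwinian fitness relative to wild type rested on changes in genotype frequencies. Genotypes required ≥ 100 starting reads, and estimates < 0.5 were set to 0.5.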
row,Variant,yeast fitness
1,U2A C24G A43U C46U A57G,≤ 0.5
2,U2A C27U,0.982
3,U2A C27A,0.894
4,U2A G6A C11G C49U G58C,≤ 0.5
5,U2A G50C A57G,≤ 0.5
6,U2A C30U,0.812
7,U2A G68U,0.773
8,U2A G25A C31G G39C C49U C60G,≤ 0.5
9,U2A U28A G51C A57C,≤ 0.5
10,U2A G18A G23C A45U,0.573
11,U2A G9A U13A C24A A45C U64A,0.537
12,U2A C22U A40C,0.631
13,U2A G23A C29G C55U,≤ 0.5
14,U2A G39A G48C,≤ 0.5
15,U2A C22A A65C,≤ 0.5
16,U2A C22A A65U,≤ 0.5
17,U2A C27U C34A,≤ 0.5
18,U2A C33G A42C,0.509
19,U2A C29U,0.884
20,U2A C24A A45G,0.568
21,U2A U3C U26C U35A C62A,≤ 0.5
22,U2A G56C A57G G68U,≤ 0.5
23,U2A G63C,0.673
24,U2A G63A,0.927

row,Variant,yeast fitness
1,U2A G6A A40U C46A,0.596
2,U2A G25C A36U,≤ 0.5
3,U2A G9A A45C,0.682
4,U2A C33G C46A C66A,≤ 0.5
5,U2A G9C U16G U32G G52A G63C C66U,≤ 0.5
6,U2C A15C C55G A57C,0.512
7,U2A G6C U16C C24U A36G,≤ 0.5
8,U2A G9A U13A C24A A45C,0.536
9,U2A C33A C34U G56A A69C,≤ 0.5
10,U2A C22A C49G,≤ 0.5
11,U2A G41C,0.757
12,U2A C46G C61U,0.804
13,U2A C33U A37C,0.532
14,U2A C66U A70C,0.641
15,U2A C29A C30U C46U G58C,≤ 0.5
16,U2A U28A A37C U64C A65G,≤ 0.5
17,U2A C24A C30U,≤ 0.5
18,U2A G58A,0.838
19,U2A U16G G23C C31U A36U U59A,≤ 0.5
20,U2C A15G,0.91
21,U2A G6A U16C C24U G38C A65C,≤ 0.5
22,U2C A14C A15G U16A,≤ 0.5
23,U2A G9A C31U C46G C49U C66G,≤ 0.5
24,U2A G38C C55U,≤ 0.5

row,Variant,yeast fitness
1,U2A G9A C34U C49G G52C C55U C62G,≤ 0.5
2,U2A C22G,0.888
3,U2A C22U,0.796
4,U2A U3C,0.931
5,U2A U3A,0.809
6,U2A G39U C49A G58C,0.939
7,U2C A14C C46A A65G,≤ 0.5
8,U2C A14G A42C,0.575
9,U2A G6A U7C A15C C29G C33U,≤ 0.5
10,U2A U28G A40C G67C,0.639
11,U2A G9C U16G C24U G68C,≤ 0.5
12,U2A G39A A69G,0.599
13,U2A C31A G48A,0.619
14,U2A U3A G39A A42C,≤ 0.5
15,U2A U16A C49A G50A G68C,≤ 0.5
16,U2A G6A C11G A42U A65G C66G G68A,≤ 0.5
17,U2A C34G A37U A40U C66U,≤ 0.5
18,U2C A20U A40U C62A C66A,≤ 0.5
19,U2A C24G A42U,0.812
20,U2A U16G A42G A43U C46U C62U,≤ 0.5
21,U2A C31U U35C A45U,≤ 0.5
22,U2A U19A A20C U26A,0.578
23,U2C A14G G18A U32A G44A G56C,≤ 0.5
24,U2A G10C C27A A37U C49A G56A,≤ 0.5

row,Variant,yeast fitness
1,U2A C60G G63C,≤ 0.5
2,U2A U7C G25A A36C C60A C62G,0.524
3,U2C A14C C31A,≤ 0.5
4,U2C A14C A40C,≤ 0.5
5,U2C A14C A40G,0.775
6,U2A G39C,0.75
7,U2A C30A C61U,≤ 0.5
8,U2A C31G U32G,0.526
9,U2A C22G G25C C61G,0.703
10,U2A C22G G25C C61U,≤ 0.5
11,U2A G12A,0.886
12,U2A C24U C30U C34U G52A,≤ 0.5
13,U2A G18A G44C,≤ 0.5
14,U2C A15U U16C G23C,≤ 0.5
15,U2C A14U A21U,0.596
16,U2A C49U A57U,≤ 0.5
17,U2A U59C,0.995
18,U2A U16A C31G,0.875
19,U2A G18A C30G U35C,≤ 0.5
20,U2C A14G C46U C60A,≤ 0.5
21,U2A C24G G63A,0.551
22,U2A C24U A42C C62G,≤ 0.5
23,U2A C29G C30G C49A G56C C61U,0.749
24,U2A C33G A36C,≤ 0.5

row,Variant,yeast fitness
1,U2C A20G,0.98
2,U2C A20C,0.98
3,U2A G9A A37G U47C A65C,≤ 0.5
4,U2A U16C C30A C61G,≤ 0.5
5,U2C A15G G44A G50C A70G,≤ 0.5
6,U2A C24G G25A C61G G67C G68A,≤ 0.5
7,U2A U7C G25A A36U C60A C62G,0.58
8,U2C A14C A37U A40C,≤ 0.5
9,U2A G6C U7C C30A G44A C66A,0.576
10,U2A G25A A69G,0.576
11,U2A U13C U16A G56C A57G C62U,0.528
12,U2C A14C G39A,≤ 0.5
13,U2A G9A G48C G50A,≤ 0.5
14,U2A C24G G63C G67C A69U,≤ 0.5
15,U2A G17C C46U G67C,≤ 0.5
16,U2A G6C C33U A40G,0.547
17,U2A U47G G50C,≤ 0.5
18,U2A U28C G41C U54A,0.56
19,U2A U16C C30A G67C,0.557
20,U2A U3C G6A C66G,≤ 0.5
21,U2A C27U U47G C55G G58C,≤ 0.5
22,U2A G9A A37G A65C,≤ 0.5
23,U2A C33A C55G A69C,≤ 0.5
24,U2A G9C G17A C60G,0.572

row,Variant,yeast fitness
1,U2A G12A A21C G48C,≤ 0.5
2,U2A C30U A57G,≤ 0.5
3,U2C A15C G23A C31G A45U,0.61
4,U2A U28A C55G A70G,≤ 0.5
5,U2A G6A A36C,0.666
6,U2C A15U C46A,≤ 0.5
7,U2A U3G C11A U16C C22G A57C C62A,0.572
8,U2A U13A A14C C33U,≤ 0.5
9,U2A C30U C46A U54A A57G,≤ 0.5
10,U2A C29G U47G C49G U54G,≤ 0.5
11,U2A U16A U19A C46U,0.714
12,U2A C33A C55A G63A,0.513
13,U2A C31A A69U,0.604
14,U2A G12U G23A A36G G39A,0.584
15,U2C A15C G23C C31A,≤ 0.5
16,U2A C34G G58C C66U,≤ 0.5
17,U2A G10C,0.673
18,U2A U47C,1.08
19,U2A C30U G44C G51A C61U,≤ 0.5
20,U2A G23A C29G A69U,0.643
21,U2A G38C A69U,≤ 0.5
22,U2A G12A A20G U26C C31G C33U A42U,≤ 0.5
23,U2A U3A U59G,≤ 0.5
24,U2C A20C C29G A36C G52C A57U,≤ 0.5

row,Variant,yeast fitness
1,U2A C24U C30U C34U G52A C61A,≤ 0.5
2,U2A U16C C30A,0.558
3,U2A U64A A70U,1.06
4,U2A U7A C27U C46G,≤ 0.5
5,U2A C66U G67A,0.601
6,U2A G10A C49A U53C C62G,≤ 0.5
7,U2A C24A A42U,≤ 0.5
8,U2A G67C,0.792
9,U2A G67A,0.844
10,U2A C46A G51C,0.599
11,U2A U28C G39A C62U A65U,≤ 0.5
12,U2A G9A U19A A20U,0.622
13,U2A U16A C66U A69G,≤ 0.5
14,U2A U59C C66G,0.537
15,U2C A15U C34A G39C A40C G56C C61G C62G G68C,≤ 0.5
16,U2A U13A C24A C30A,≤ 0.5
17,U2A G6A C11U C31G G51A G67A,≤ 0.5
18,U2A C31U A40C C55G G68A A69U,≤ 0.5
19,U2A U47C C66U,0.683
20,U2A U19A,0.931
21,U2A U13A A21C A42G,≤ 0.5
22,U2A G17C A57C G63C C66U,≤ 0.5
23,U2A U28C G39A,0.508
